Source: ChEMBL document CHEMBL3585278, “Effect of deuteration on metabolism and clearance of Nerispirdine (HP184) and AVE5638” (Bioorg Med Chem, 2015)

Legend:
Liver [1] = test: Drug metabolism in human liver S9 fraction assessed as metabolic reaction rate at 1 uM measured up to 3 hrs by LC-MS/MS analysis; type: ADME, subcellular; details: s9, 3 h
Summary of the method: (§1)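 Human liver S9 fraction, liver microsomes or hepatocytes were incubated with substrate or its deuterated analogue at 1 and 10 µM, with or without an NADPH-generating system. Substrate depletion over time was followed. Reaction rate was given as nmol/min/mg for S9 and microsomes, and nmol/min per 10^6 cells for hepatocytes.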

Liver microsome [2] = test: Drug metabolism in human liver microsomes assessed as metabolic reaction rate at 10 uM measured up to 3 hrs by LC-MS/MS analysis; type: ADME; summary of the method: as §1
Liver [3] = test: Drug metabolism in human liver S9 fraction assessed as metabolic reaction rate at 10 uM measured up to 3 hrs by LC-MS/MS analysis; type: ADME, subcellular; details: s9, 3 h; summary of the method: as §1
Hepatocyte [4] = test: Drug metabolism in human hepatocytes assessed as metabolic reaction rate at 10 uM measured per 10^6 cells up to 3 hrs by LC-MS/MS analysis; type: ADME, cell-based; summary of the method: as §1
Liver microsome [5] = test: Drug metabolism in human liver microsomes assessed as metabolic reaction rate at 1 uM measured up to 3 hrs by LC-MS/MS analysis; type: ADME; summary of the method: as §1
Hepatocyte [6] = test: Drug metabolism in human hepatocytes assessed as metabolic reaction rate at 1 uM measured per 10^6 cells up to 3 hrs by LC-MS/MS analysis; type: ADME, cell-based; summary of the method: as §1
Hepatocyte [7] = test: Clearance in human hepatocytes at 10 uM measured per 10^6 cells up to 24 hrs by LC-MS/MS analysis; type: ADME, cell-based
Summary of the method: (§2)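 Plated human hepatocytes (two preparations) were incubated with parent or d14 analogue at 2 or 10 µM. Aliquots taken at several times up to 24 h were assayed by LC–MS/MS for parent, N-depropylated metabolite and carboxylic acid metabolite. Clearance was expressed as mL/h per 10^6 cells.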

Liver microsome [8] = test: Clearance in human liver microsomes assessed as initial mean metabolism rate at 5 uM at protein concentration of 0.5 mg/ml measured per mg protein up to 30 mins by LC-MS/MS analysis; type: ADME; details: 0.5 h
Summary of the method: (§3)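 Human liver microsomes at 0.25, 0.5 or 1 mg protein/mL were incubated with 5 µM substrate (parent or d14 analogue). Aliquots taken at several times up to 30 min were assayed by LC–MS/MS for parent and N-depropylated metabolite. Initial mean metabolism rate was given as nmol/min/mg protein.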

Liver microsome [9] = test: Clearance in human liver microsomes assessed as initial mean metabolism rate at 5 uM at protein concentration of 0.25 mg/ml measured per mg protein up to 30 mins by LC-MS/MS analysis; type: ADME; details: 0.5 h; summary of the method: as §3
[10] = Cmax in Sprague-Dawley rat at 20 mg/kg, po by LC-MS/MS analysis; type: ADME, organism-based; parameters: dose 20 mg/kg, route oral; details: in vivo
Summary of the method: (§4)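 Male Sprague–Dawley rats (5 per compound) received 20 mg/kg orally of parent or d14 analogue. Plasma was sampled at several times up to 48 h and assayed by LC–MS/MS. Tmax is reported with a range; Cmax, AUClast, AUC and t1/2 were derived from plasma concentration–time data.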

[11] = Tmax in Sprague-Dawley rat at 20 mg/kg, po by LC-MS/MS analysis; type: ADME, organism-based; details: in vivo; summary of the method: as §4
[12] = AUClast in Sprague-Dawley rat at 20 mg/kg, po by LC-MS/MS analysis; type: ADME, organism-based; parameters: dose 20 mg/kg, route oral, time 0 - last; details: in vivo; summary of the method: as §4
Rattus norvegicus [13] = test: In vivo drug metabolism in Sprague-Dawley rat assessed as 1-(3-fluoropyridin-4-ylamino)-1H-indole-3-carboxylic acid-d4 formation at 20 mg/kg, po up to 48 hrs by LC-MS/MS analysis; type: ADME, organism-based
Summary of the method: (§5)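 Male Sprague–Dawley rats, 5 per compound, were dosed orally at 20 mg/kg with parent or d14 analogue. Plasma collected at several times up to 48 h was analysed by LC–MS/MS for parent, N-depropylated metabolite and carboxylic acid metabolite, giving concentration–time profiles.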

Liver microsome [14] = test: Drug metabolism in human liver microsomes assessed as 1-(3-fluoropyridin-4-ylamino)-1H-indole-3-carboxylic acid-d4 formation at 5 uM up to 30 mins by LC-MS/MS analysis
[15] = AUC in Sprague-Dawley rat at 20 mg/kg, po by LC-MS/MS analysis; type: ADME, organism-based; details: in vivo; summary of the method: as §4
[16] = Half-life in Sprague-Dawley rat at 20 mg/kg, po by LC-MS/MS analysis; type: ADME, organism-based; details: in vivo; summary of the method: as §4
Liver microsome [17] = test: Clearance in human liver microsomes assessed as initial mean metabolism rate at 5 uM at protein concentration of 1 mg/ml measured per mg protein up to 30 mins by LC-MS/MS analysis; type: ADME; details: 0.5 h; summary of the method: as §3
Hepatocyte [18] = test: Drug metabolism in human hepatocytes assessed as 1-(3-fluoropyridin-4-ylamino)-1H-indole-3-carboxylic acid formation at 2 to 10 uM up to 24 hrs by LC-MS/MS analysis; type: ADME, cell-based; summary of the method: as §2
Hepatocyte [19] = test: Clearance in human hepatocytes at 2 uM measured per 10^6 cells up to 24 hrs by LC-MS/MS analysis; type: ADME, cell-based; summary of the method: as §2
Hepatocyte [20] = test: Drug metabolism in human hepatocytes assessed as 1-(3-fluoropyridin-4-ylamino)-1H-indole-3-carboxylic acid-d4 formation at 2 to 10 uM up to 24 hrs by LC-MS/MS analysis; type: ADME, cell-based; summary of the method: as §2
Rattus norvegicus [21] = test: In vivo drug metabolism in Sprague-Dawley rat assessed as 1-(3-fluoropyridin-4-ylamino)-1H-indole-3-carboxylic acid formation at 20 mg/kg, po up to 48 hrs by LC-MS/MS analysis; type: ADME, organism-based; summary of the method: as §5
Liver microsome [22] = test: Drug formation in human liver microsomes treated with Nerispirdine at 5 uM up to 30 mins by LC-MS/MS analysis
Hepatocyte [23] = test: Drug formation in human hepatocytes treated with Nerispirdine at 2 to 10 uM up to 24 hrs by LC-MS/MS analysis; type: ADME, cell-based; summary of the method: as §2
Rattus norvegicus [24] = test: In vivo drug formation in Sprague-Dawley rat treated with Nerispirdine at 20 mg/kg, po up to 48 hrs by LC-MS/MS analysis; type: ADME, organism-based; summary of the method: as §5
Liver microsome [25] = test: Drug formation in human liver microsomes treated with (3-Fluoro-pyridin-4-yl)-(3-methyl-indol-1-yl)-propylamine-d14 formation at 5 uM up to 30 mins by LC-MS/MS analysis
Hepatocyte [26] = test: Drug formation in human hepatocytes treated with (3-Fluoro-pyridin-4-yl)-(3-methyl-indol-1-yl)-propylamine-d14 at 2 to 10 uM up to 24 hrs by LC-MS/MS analysis; type: ADME, cell-based; summary of the method: as §2
Rattus norvegicus [27] = test: In vivo drug formation in Sprague-Dawley rat treated with (3-Fluoro-pyridin-4-yl)-(3-methyl-indol-1-yl)-propylamine-d14 at 20 mg/kg, po up to 48 hrs by LC-MS/MS analysis; type: ADME, organism-based; summary of the method: as §5
Hepatocyte [28] = test: Drug metabolism in human hepatocytes assessed as N-(3-fluoropyridin-4-yl)-3-methyl-1H-indol-1-amine formation at 2 to 10 uM up to 24 hrs by LC-MS/MS analysis; type: ADME, cell-based; summary of the method: as §2
Rattus norvegicus [29] = test: In vivo drug metabolism in Sprague-Dawley rat assessed as N-(3-fluoropyridin-4-yl)-3-methyl-1H-indol-1-amine formation at 20 mg/kg, po up to 48 hrs by LC-MS/MS analysis; type: ADME, organism-based; summary of the method: as §5
Rattus norvegicus [30] = test: In vivo drug metabolism in Sprague-Dawley rat assessed as (3-Fluoro-pyridin-4-yl)-(3-methyl-indol-1-yl)-amine-d7 formation at 20 mg/kg, po up to 48 hrs by LC-MS/MS analysis; type: ADME, organism-based; summary of the method: as §5
Liver microsome [31] = test: Drug metabolism in human liver microsomes assessed as N-(3-fluoropyridin-4-yl)-3-methyl-1H-indol-1-amine formation at 5 uM up to 30 mins by LC-MS/MS analysis

In the case of `NCc1cccc(C2CCN(C(=O)c3ccc(C#Cc4ccccc4F)o3)CC2)c1`, the Drug metabolism (Liver [1]) is reported as 0.0219 nmol/min/mg, the Drug metabolism (Liver microsome [2]) is reported as 0.0215 nmol/min/mg and the Drug metabolism (Liver [3]) is reported as 0.0238 nmol/min/mg. The Drug metabolism (Hepatocyte [4]) was 0.016 nmol/min/10^6 cells, the Drug metabolism (Liver microsome [5]) was 0.0201 nmol/min/mg and the Drug metabolism (Hepatocyte [6]) was 0.0143 nmol/min/10^6 cells.
Compound `[2H]c1cc2c(C([2H])([2H])[2H])c([2H])n(N(c3ccncc3F)C([2H])([2H])C([2H])([2H])C([2H])([2H])[2H])c2c([2H])c1[2H]` has a CLint (Hepatocyte [7]) of 0.196 mL/h/10^6 cells, a metabolic rate (Liver microsome [8]) of 0.638 nmol/min/mg and a metabolism rate (Liver microsome [9]) of 0.42 nmol/min/mg. The Cmax [10] was 971 ng/mL, the Tmax [11] was 0.5 h and the AUC(0-t) [12] was 3670 ng·h/mL. The Drug metabolism (Rattus norvegicus [13]) was “metabolite_detected”, the Drug metabolism (Liver microsome [14]) was “metabolite_notdetected” and the AUC [15] was 3800 ng·h/mL. For the same compound, the half-life [16] was 11.1 h, the metabolic rate (Liver microsome [17]) was 0.217 nmol/min/mg and the Drug metabolism (Hepatocyte [18]) was “metabolite_detected”. The CLint (Hepatocyte [19]) was 0.572 mL/h/10^6 cells, the Drug metabolism (Hepatocyte [20]) was “metabolite_detected” and the Drug metabolism (Rattus norvegicus [21]) was “metabolite_detected”.
With `[2H]C([2H])(N)c1cccc(C2CCN(C(=O)c3ccc(C#Cc4ccccc4F)o3)CC2)c1` the Drug metabolism (Liver [1]) was 0.0081 nmol/min/mg, the Drug metabolism (Liver microsome [2]) was 0.0045 nmol/min/mg and the Drug metabolism (Liver [3]) was 0.0043 nmol/min/mg. It also gave a Drug metabolism (Hepatocyte [4]) of 0.0081 nmol/min/10^6 cells, a Drug metabolism (Liver microsome [5]) of 0.0048 nmol/min/mg and a Drug metabolism (Hepatocyte [6]) of 0.0143 nmol/min/10^6 cells.
In the case of `Cc1cn(Nc2ccncc2F)c2ccccc12`, the Drug metabolism (Liver microsome [22]) is reported as “metabolite_detected”, the Drug metabolism (Hepatocyte [23]) is reported as “metabolite_detected” and the Drug metabolism (Rattus norvegicus [24]) is reported as “metabolite_detected”.
With `[2H]c1cc2c(C([2H])([2H])[2H])c([2H])n(Nc3ccncc3F)c2c([2H])c1[2H]` the Drug metabolism (Liver microsome [25]) was “metabolite_detected”, the Drug metabolism (Hepatocyte [26]) was “metabolite_detected” and the Drug metabolism (Rattus norvegicus [27]) was “metabolite_detected”.
In the case of `O=C(O)c1cn(Nc2ccncc2F)c2ccccc12`, the Drug metabolism (Hepatocyte [23]) is reported as “metabolite_detected” and the Drug metabolism (Rattus norvegicus [24]) is reported as “metabolite_detected”.
For `[2H]c1cc2c(C(=O)O)c([2H])n(Nc3ccncc3F)c2c([2H])c1[2H]`, the Drug metabolism (Hepatocyte [26]) was “metabolite_detected” and the Drug metabolism (Rattus norvegicus [27]) was “metabolite_detected”.
`CCCN(c1ccncc1F)n1cc(C)c2ccccc21` [NERISPIRDINE] showed a CLint (Hepatocyte [7]) of 0.2 mL/h/10^6 cells, a metabolic rate (Liver microsome [8]) of 0.346 nmol/min/mg and a metabolism rate (Liver microsome [9]) of 1.15 nmol/min/mg. The Drug metabolism (Hepatocyte [28]) was “metabolite_detected”, the Drug metabolism (Rattus norvegicus [29]) was “metabolite_detected” and the Cmax [10] was 822 ng/mL. For the same compound, the Tmax [11] was 1 h, the AUC(0-t) [12] was 4070 ng·h/mL and the Drug metabolism (Rattus norvegicus [30]) was “metabolite_detected”. The AUC [15] was 4180 ng·h/mL, the half-life [16] was 10.2 h and the metabolic rate (Liver microsome [17]) was 0.253 nmol/min/mg. The CLint (Hepatocyte [19]) was 0.415 mL/h/10^6 cells and the Drug metabolism (Liver microsome [31]) was “metabolite_detected”.
